In the library only some 1.9% were active in any assay of this set; here they are far more common.
Hck-Nef inh – human Hck-Nef kinase inhibition | P08631 | AID 463187 | inhibition, % at 20 µM | Recombinant Hck-YEEI plus Nef, Z-Lyte FRET kinase assay | actives 0.68% (n = 220,000);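 active means Hck-Nef kinase inhibition above about 50%, limit read from the data; inactive means inhibition below that limit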;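 further: 0% = DMSO with Hck plus Nef and 100% = Hck alone without Nef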
Runt-CBFb FRET – inhibitors of human RUNX1 Runt domain binding to CBFb. AID 1496. actives 0.46% (n = 220,000). Cerulean-Runt/Venus-CBFb FRET ratio 530/480, 1 h. inhibition, % at 20 µM;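 active means inhibition over about 50% at 20 µM in the single-dose screen, limit read from the data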;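 further: 0% = DMSO wells and 100% = excess unlabeled CBFb competitor control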
Target sequence (Q01196 whole entry, looked up, the tested form may be a part): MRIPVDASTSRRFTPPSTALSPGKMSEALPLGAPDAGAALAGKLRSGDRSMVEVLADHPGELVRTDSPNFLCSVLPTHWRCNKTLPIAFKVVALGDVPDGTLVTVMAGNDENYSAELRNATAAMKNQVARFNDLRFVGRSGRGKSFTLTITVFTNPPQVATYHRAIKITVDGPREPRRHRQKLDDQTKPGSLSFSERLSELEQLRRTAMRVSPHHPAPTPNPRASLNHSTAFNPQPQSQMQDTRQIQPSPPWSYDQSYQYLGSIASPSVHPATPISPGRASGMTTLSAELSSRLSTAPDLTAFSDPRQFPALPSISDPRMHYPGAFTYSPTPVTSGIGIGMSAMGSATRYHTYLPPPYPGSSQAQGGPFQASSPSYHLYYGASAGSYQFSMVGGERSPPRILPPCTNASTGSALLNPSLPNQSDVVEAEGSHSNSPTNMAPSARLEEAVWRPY
Target sequence (Q13951 whole entry, looked up, the tested form may be a part): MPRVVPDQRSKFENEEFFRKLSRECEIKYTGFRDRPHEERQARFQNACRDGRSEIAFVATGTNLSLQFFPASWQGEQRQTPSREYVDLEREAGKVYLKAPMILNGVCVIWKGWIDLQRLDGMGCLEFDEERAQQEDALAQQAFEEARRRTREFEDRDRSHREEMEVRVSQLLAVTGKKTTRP
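Assay system: Cerulean-tagged RUNX1 Runt domain (FRET donor) fusion protein / Amount: 100 nM each of Venus-CBFb and Cerulean-Runt domain / Medium: Tris buffer pH 7.5 with salts and BSA / Also added: Venus-CBFb 100 nM / Schedule: 1 h complex formation plus 1 h compound treatment, room temperature / Signal: FRET fluorescence / Read-out: loss of energy transfer signal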
Runt-SMMHC FRET – Runt domain-CBFb-SMMHC interaction inhibition; Q01196+Q13951; Cerulean-Runt/Venus-CBFb-SMMHC FRET ratio 530/480, 1 h; inhibition, % at 20 µM; actives 0.74% (n = 220,000); AID 1434;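 active means mean inhibition across duplicate retests at 20 µM reaching about 50%, limit read from the data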;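 further: 0% = DMSO wells and 100% = wells with excess untagged CBFb-SMMHC; inhibitors lower the FRET ratio by blocking Runt binding to CBFb-SMMHC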
RanGTP-Impb inh – inhibitors of RanGTP-importin-beta interaction, primary screen, biochemical, FRET, CFP-Ran, YFP-importin-beta, homogeneous; AID 2216; inhibition, % (test concentration not listed); actives 1.1% (n = 300,000); cell-free CFP-Ran/YFP-importin-beta FRET ratio;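 active means more than half of the replicate wells show a fall in the fluorescence ratio signal beyond about 16%, limit read from the data, passing the limit was not always enough; inconclusive means exactly half of the replicate wells pass the set limit; inactive means fewer than half of replicates pass the limit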;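 further: 0% = DMSO wells and 100% = Ran loaded with GDP instead of GTP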
* = called active by the depositor; ? = inconclusive; / = not tested or not shown.

SMILES	Hck-Nef inh	Runt-CBFb FRET	Runt-SMMHC FRET	RanGTP-Impb inh
COc1cccc(NC(=O)c2cc3c(=O)n4ccccc4nc3n(CC(C)C)c2=N)c1	3	2	12	5
CC(C)(C)OC(=O)NCC(=O)Oc1cc2oc(=O)cc(-c3ccccc3)c2cc1Cl	1	3	81*	0
N#Cc1c(NC(=O)c2ccc(Br)o2)n(-c2ccccc2)c2nc3ccccc3nc12	35	38	81*	162*
CCc1nn2c(=O)cc(COc3ccc(/C=C4\C(=N)N5N=C(C)SC5=NC4=O)cc3)nc2s1	75*	/	-6	-1
Nc1cccc2c1C(=O)N(Cc1cccc(Cl)c1)C2=O	14	3	93*	-3
O=C(O)c1ccccc1C(=O)c1ccc(-c2ccccc2)cc1	/	/	/	0
O=CN(/C=C1\Sc2ccccc2C1=O)Cc1ccccc1	15	37	67*	?
CC(C)(C)c1ccc(/C=C(\C#N)C(=O)Nc2ccccn2)cc1	/	/	/	-2
O=C1CCC(c2ccccc2)N1C(=O)c1cccnc1 (stereo unspecified)	7	-2	0	34*
Brc1ccc(CSc2nnc(-c3cccnc3)o2)cc1	51*	-2	-2	-1
C=CCc1ccccc1OCC(=O)O	9	2	-8	3
O=c1[nH]c2ccccc2nc1/C=C/c1ccc(F)cc1	-1	16	50	38*
Cc1ccccc1C(=O)N=c1c(C#N)cc2c(=O)n3cccc(C)c3nc2n1Cc1ccco1	13	124*	58*	110*
O=S(=O)(O)c1cccc2c(N=Nc3ccc(O)c4ncccc34)cccc12	/	/	/	16*
Cc1ccc(C2=NN=C(NC(=O)CSc3nncn3C)SC2)cc1	19	49	61*	-1
CCN(CC)S(=O)(=O)c1ccc(NC(=O)COC(=O)c2ccc(NC(=O)CC#N)cc2)cc1	18	-2	-14	-1
Cc1ccc(C(=O)NCCn2c(N)c(C#N)c3nc4ccccc4nc32)cc1	15	98*	79*	58*
CCOC(=O)CNC(=O)COc1coc(CN2CCN(c3ccc(F)cc3)CC2)cc1=O	/	/	/	2
C=CCOc1ccc(/C=C/C(=O)OCC(=O)Nc2c(C)n(C)n(-c3ccccc3)c2=O)cc1	/	/	/	-3
COc1cccc(CN2CC(C(=O)N(C)CCCC3CCCC3)CCC2=O)c1 (stereo unspecified)	/	/	/	2
CN(C)c1ccc(/C=C(\Cl)c2nc3ccccc3s2)cc1	6	39	81*	/
COc1cccc(/C(O)=C2/C(=O)C(=O)N(CCN(C)C)C2c2ccccn2)c1 (stereo unspecified)	0	-1	-2	?
NC(=O)/C(=C\c1cccnc1)NC(=O)c1ccccc1	-12	-1	-5	1
Cc1nc(N2CCN(C(=O)c3ccco3)CC2)c(C#N)c2c1CCCC2	/	/	/	5
CCN1CCN(Cc2c(O)ccc3c2O/C(=C\C=C\c2ccccc2)C3=O)CC1	-5	-44	-252	-320
SMILES	Hck-Nef inh	Runt-CBFb FRET	Runt-SMMHC FRET	RanGTP-Impb inh
COc1ccc(-c2nnc(-c3cc4c(ccc5ccccc54)oc3=O)o2)cc1	2	16	39	-6
CN=Cc1nc(-c2ccccc2)oc1O	6	2	3	0
Cn1nc(C(F)(F)F)c(-c2ccc(Br)cc2)c1NC(=O)Nc1ccc(F)cc1F	13	-3	-1	0
Cc1ccc(C(C)(O)CS(=O)(=O)Cc2ccccc2Cl)cc1 (stereo unspecified)	/	/	/	-1
CC(=O)C(/C=N/c1ncc(C(F)(F)F)cc1Cl)=C(\C)O	20	-1	-1	22*
CCCCc1c(C)c(C#N)c2nc3ccccc3n2c1NCCN(C)C	/	/	/	5
Cc1nonc1CN(C)C(=O)c1ccc(OC2CCN(C(=O)c3cccnc3)CC2)cc1	7	0	1	1
N=c1c(C(=O)NC2CCCC2)cc2c(=O)n3ccccc3nc2n1C1CCCC1	122*	11	-21	182*
NC(=O)c1c(NC(=O)c2ccccc2)sc2c1CCN(Cc1ccccc1)C2	/	/	/	8
O=C(CSc1n[nH]c(=O)[nH]c1=O)N/N=C/C=C\c1ccccc1	20	83*	-6	0
COc1ccc(CN2C=C3C(=O)C(C)(OC(=O)CCc4ccccc4)C(=O)C=C3C=C2c2ccc(C#N)cc2)cc1 (stereo unspecified)	30	6	1	0
